According to article PMC9052103 (RSC Advances, 2020):
Where two headings read alike, the source gives them in different places.

Key:
E. faecium ATCC 700221 = assay: MIC, 96-well microtiter broth dilution; type: cell-based
B. subtilis 168 = assay: Bacterial morphology study; type: cell-based; conditions: 0.5 μg mL^−1 for 4 h; control group 5–10 μm
Z-ring in B. subtilis = assay: Visualization of Z-ring; type: cell-based; conditions: 0.5 × MIC, 4 h
Summary of the method: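 B. subtilis carrying IPTG-inducible GFP-FtsZ plasmid grown in LB with 30 μg mL−1 chloramphenicol at 37 °C with shaking; overnight culture diluted to 1% in LB with 40 μM IPTG plus test compound at 0.5 × MIC, 4 h at 37 °C. Cells fixed, resuspended in PBS, placed on 0.1% (w/v) poly-L-lysine-coated slides; imaged by confocal microscopy, 40× oil immersion.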

E. coli ATCC 25922 = assay: MIC, 96-well microtiter broth dilution; type: cell-based; conditions: Escherichia coli, ATCC25922, read-out: MIC E. coli ATCC 25922
[1] = test system: E. faecium, S. epidermidis and E. coli; assay: MIC, summary over E. faecium, S. epidermidis and E. coli; type: cell-based; conditions: read-out: MIC against E. faecium, S. epidermidis and E. coli
S. aureus ATCC BAA-41 = assay: MIC, 96-well microtiter broth dilution; type: cell-based; conditions: Staphylococcus aureus, ATCCBAA41|MRSA, read-out: MIC S. aureus ATCC BAA-41
[2] = test system: drug-resistant K. pneumoniae, A. baumannii, P. aeruginosa and E. cloacae
S. aureus ATCC 29213 [3] = assay: In vitro drug resistance development, serial passage; type: cell-based
Summary of the method: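 Serial passage against S. aureus ATCC 29213: culture from the 0.5 × MIC well of the prior MIC plate diluted to 5 × 10^5 CFU mL−1 and exposed to a range of test compound concentrations. MIC read after 24 h at 37 °C. Cycle repeated 35 times. Ciprofloxacin, vancomycin and rifampin passaged in parallel.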

[4] = test system: human bronchial epithelium cells (16HBE); assay: CCK-8 cytotoxicity assay; type: cell-based; conditions: 48 h, read-out: IC50 16HBE
Summary of the method: (§1)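 Cells seeded at 5000 per well and allowed to adhere overnight at 37 °C, then exposed to test compound for 48 h. CCK-8 reagent added for a further 3 h, with absorbance read at 450 nm. Triplicates.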

S. aureus ATCC 29213 [5] = assay: MIC, 96-well microtiter broth dilution; type: cell-based; conditions: Staphylococcus aureus
S. aureus ATCC BAA-1720 = assay: MIC, 96-well microtiter broth dilution; type: cell-based; conditions: Staphylococcus aureus, ATCCBAA1720|MRSA, read-out: MIC S. aureus ATCC BAA-1720
S. aureus FtsZ = target: T1, S. aureus FtsZ (Staphylococcus aureus, UniProt P0A031); assay: Light-scattering assay of FtsZ polymerization; type: biochemical
T1 sequence (P0A031 1-390): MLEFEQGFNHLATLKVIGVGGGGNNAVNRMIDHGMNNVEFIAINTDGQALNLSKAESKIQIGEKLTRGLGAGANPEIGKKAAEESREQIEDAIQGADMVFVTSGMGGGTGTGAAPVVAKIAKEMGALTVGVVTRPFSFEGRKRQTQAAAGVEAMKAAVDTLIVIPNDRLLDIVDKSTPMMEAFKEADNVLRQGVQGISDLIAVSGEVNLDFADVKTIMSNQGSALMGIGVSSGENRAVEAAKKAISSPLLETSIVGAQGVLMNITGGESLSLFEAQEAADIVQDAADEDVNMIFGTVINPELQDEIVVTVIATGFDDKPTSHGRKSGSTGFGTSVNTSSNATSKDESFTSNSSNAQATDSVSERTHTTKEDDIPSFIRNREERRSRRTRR
Summary of the method: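 S. aureus FtsZ (4 μM) in 50 mM MOPS pH 6.5, preincubated 10 min at 25 °C with 1% DMSO vehicle or test compound. Baseline set after adding 50 mM KCl and 10 mM MgCl2. After 10 min, 1 mM GTP added. 90° light scattering (excitation/emission 600 nm) followed for 25 min, with blank background subtracted. Rate and extent of polymerization calculated. Triplicates.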

E. coli ATCC 8739 = assay: MIC, 96-well microtiter broth dilution; type: cell-based; conditions: Escherichia coli, ATCC8739, read-out: MIC E. coli ATCC 8739
E. faecalis ATCC 29212 = assay: MIC, 96-well microtiter broth dilution; type: cell-based; conditions: Enterococcus faecalis, ATCC29212, read-out: MIC E. faecalis ATCC 29212
MRSA strains = assay: MIC, summary over MRSA strains; type: cell-based, S. aureus; conditions: Staphylococcus aureus, read-out: MIC against MRSA
[6] = test system: human renal tubular epithelial cells (HK-2); assay: CCK-8 cytotoxicity assay; type: cell-based; conditions: Epithelial cell, 48 h, read-out: IC50 HK-2
Summary of the method: as §1

E. faecium ATCC 49624 = assay: MIC, 96-well microtiter broth dilution; type: cell-based; conditions: Enterococcus faecium, ATCC49624, read-out: MIC E. faecium ATCC 49624
SaFtsZ = SaFtsZ (Staphylococcus aureus, UniProt P0A031); assay: SaFtsZ binding affinity assay; set-up: species or system S. aureus
Summary of the method: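 Fluorescence titration at 25 °C in 50 mM Tris–HCl pH 7.4, 50 mM KCl, 2 mM magnesium acetate. Test compound at 3.51 or 3.68 μM titrated with SaFtsZ in 0.4 μM steps (0.4–6.4 μM), equilibrating 2 min per step. Excitation 493 nm, emission 500–700 nm, buffer-titration background subtracted. Kd obtained by nonlinear fit to an independent-site model.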

S. aureus ATCC BAA-1747 = assay: MIC, 96-well microtiter broth dilution; type: cell-based; conditions: Staphylococcus aureus, ATCCBAA1747|MRSA, read-out: MIC S. aureus ATCC BAA-1747
S. aureus ATCC 43300 = assay: MIC, 96-well microtiter broth dilution; type: cell-based; conditions: Staphylococcus aureus, ATCC43300|MRSA, read-out: MIC S. aureus ATCC 43300
S. aureus FtsZ (SaFtsZ) = S. aureus FtsZ (SaFtsZ) (Staphylococcus aureus, UniProt P0A031); assay: GTPase activity assay; type: biochemical
Summary of the method: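 Phosphate-release kit assay: S. aureus FtsZ (7.3 μM) in assay buffer with 1% DMSO vehicle or varied concentrations of test compound. Reaction started with 200 μM GTP and run 30 min at room temperature. Colour reagent added for another 30 min to stop the reaction, and inorganic phosphate read at 620 nm. Triplicates.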

[7] = test system: mouse fibroblast cells (L929); assay: CCK-8 cytotoxicity assay; type: cell-based; conditions: L929, 48 h, read-out: IC50 L929
Summary of the method: as §1

[8] = test system: S. epidermidis ATCC 12228; assay: MIC, 96-well microtiter broth dilution; type: cell-based; conditions: Staphylococcus epidermidis, ATCC12228, read-out: MIC S. epidermidis ATCC 12228

Question: What does the source list for `Cc1cc(/C=C2\Sc3ccccc3N2CCCN2CCC(C)CC2)c2ccccc2[n+]1C.[I-]` [Compound 4a4, (Z)-1,2-Dimethyl-4-((3-(3-(4-methylpiperidin-1-yl)propyl)benzo[d]thiazol-2(3H)-ylidene)methyl)quinolin-1-ium iodide]?
Answer: MIC (E. faecium ATCC 700221; Enterococcus faecium, ATCC700221): 2 µg/mL; MIC (E. faecium ATCC 700221; read-out: MIC against VRE): 2 to 16 µg/mL; Cell length of B. subtilis 168 (B. subtilis 168): > 10 μm; Effect on Z-ring formation (GFP-FtsZ localization) (Z-ring in B. subtilis): promoted the mislocalization of the FtsZ protein; MIC (E. coli ATCC 25922): 0.5 µg/mL; MIC [1]: 0.5 to 2 µg/mL; MIC (S. aureus ATCC BAA-41): 1 µg/mL; Antibacterial activity against drug-resistant K. pneumoniae, A. baumannii, P. aeruginosa and E. cloacae [2]: moderate antibacterial activity; Increase of MIC after 35 passages (S. aureus ATCC 29213 [3]): 16 fold; IC50 [4]: 14.3 µg/mL; MIC (S. aureus ATCC 29213 [5]; ATCC29213): 1 µg/mL; MIC (S. aureus ATCC 29213 [5]; ATCC29213, read-out: MIC S. aureus ATCC 29213): 1 µg/mL; MIC (S. aureus ATCC 29213 [5]; ATCC29213, read-out: S. aureus ATCC 29213 (MIC)): 1 µg/mL; MIC (S. aureus ATCC BAA-1720): 2 µg/mL; Effect on FtsZ polymerization at a concentration gradient (S. aureus FtsZ; 0.125–0.5 μg mL^−1): enhance FtsZ polymerization in a dose-dependent manner; Light scattering signal compared to control (FtsZ polymerization) (S. aureus FtsZ; same concentration, 0.125 μg mL^−1): significant increase in light scattering signal; MIC (E. coli ATCC 8739): 1 µg/mL; MIC (E. faecalis ATCC 29212): 2 µg/mL; MIC (MRSA strains): 1 to 8 µg/mL; IC50 [6]: 26 µg/mL; MIC (E. faecium ATCC 49624): 1 µg/mL; Kd (SaFtsZ): 0.125 µM; MIC (S. aureus ATCC BAA-1747): 2 µg/mL; MIC (S. aureus ATCC 43300): 2 µg/mL; Effect on GTPase activity of SaFtsZ (S. aureus FtsZ (SaFtsZ)): did not show any effect; IC50 [7]: 12.6 µg/mL; MIC [8]: 0.5 µg/mL
